Several values for one entry are separate records, joined by “and”; a condition that tells them apart may be missing. Equal entries are not always repeated.
Key:
Type in all cases: toxicity, cell-based
[1] = test system: Fibroblast; assay: Multiplex assay against human fibroblast; details: number of replicates 2
In short: (§1)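 Live cells carried four stains from seeding: Hoechst33342, BioTracker Green Microtubule Cytoskeleton Dye, MitoTracker Red and Annexin V Alexa Fluor 680. They were imaged on a CQ1 microscope at 37°C and 5% CO2 after compound addition. Using CellPathfinder machine-learning gating, cells were split into Hoechst high-intensity objects or normal cells, normal cells into healthy, pyknosed or fragmented nuclei, and pyknosed cells into mitotic or apoptotic; tubulin, mitochondrial-mass and membrane-permeability phenotypes are per cents of healthy-nucleus cells.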

[2] = test system: U2OS; assay: Multiplex assay against U2OS; details: human, number of replicates 2; in short: as §1
[3] = test system: HEK-293T; assay: Multiplex assay against HEK293T; details: human, number of replicates 2; in short: as §1
[4] = 12 h, 1 µM, compound concentration 1 uM
[5] = 12 h, 10 µM, compound concentration 10 uM
[6] = 24 h, 1 µM, compound concentration 1 uM
[7] = 24 h, 10 µM, compound concentration 10 uM
[8] = 48 h, 1 µM, compound concentration 1 uM
[9] = 48 h, 10 µM, compound concentration 10 uM

CC(C)(C)c1cnc(CSc2cnc(NC(=O)C3CCN(CC(=O)NCCOCCOCCOCCNc4cccc5c4C(=O)N(C4CCC(=O)NC4=O)C5=O)CC3)s2)o1 (configuration not stated)
Population Apoptotic (%) [1, 4]: 44% and 47%
Population Fragmented Nuclei (%) [1, 4]: 8% and 7%
Population Healthy Nuclei (%) [1, 4]: 70% and 73%
Population Hoechst High Intensity Objects (%) [1, 4]: 0%
Population Membrane Permeable-Phenotype (%) [1, 4]: 2% and 3%
Population Mitochondria Different-Phenotype (%) [1, 4]: 1% and 0%
Population Mitotic Cells (%) [1, 4]: 55% and 52%
Population Normal (%) [1, 4]: 100%
Population Pyknosed Nuclei (%) [1, 4]: 21% and 19%
Total Cell Count [1, 4]: 180 and 189
Population Apoptotic (%) [1, 5]: 61% and 53%
Population Fragmented Nuclei (%) [1, 5]: 15% and 23%
Population Healthy Nuclei (%) [1, 5]: 47% and 50%
Population Hoechst High Intensity Objects (%) [1, 5]: 0%
Population Membrane Permeable-Phenotype (%) [1, 5]: 15% and 27%
Population Mitochondria Different-Phenotype (%) [1, 5]: 9% and 16%
Population Mitotic Cells (%) [1, 5]: 38% and 46%
Population Normal (%) [1, 5]: 100% and 99%
Population Pyknosed Nuclei (%) [1, 5]: 36% and 25%
Population Tubulin-Different-Phenotype (%) [1, 5]: 58% and 63%
Total Cell Count [1, 5]: 107 and 167
Population Apoptotic (%) [1, 6]: 51% and 77%
Population Fragmented Nuclei (%) [1, 6]: 7% and 16%
Population Healthy Nuclei (%) [1, 6]: 71% and 63%
Population Hoechst High Intensity Objects (%) [1, 6]: 0% and 1%
Population Membrane Permeable-Phenotype (%) [1, 6]: 5% and 7%
Population Mitochondria Different-Phenotype (%) [1, 6]: 7% and 1%
Population Mitotic Cells (%) [1, 6]: 48% and 22%
Population Normal (%) [1, 6]: 100% and 98%
Population Pyknosed Nuclei (%) [1, 6]: 21% and 19%
Population Tubulin-Different-Phenotype (%) [1, 6]: 25% and 17%
Total Cell Count [1, 6]: 180 and 184
Population Apoptotic (%) [1, 7]: 71% and 72%
Population Fragmented Nuclei (%) [1, 7]: 17% and 21%
Population Healthy Nuclei (%) [1, 7]: 50% and 53%
Population Hoechst High Intensity Objects (%) [1, 7]: 0%
Population Membrane Permeable-Phenotype (%) [1, 7]: 14% and 13%
Population Mitochondria Different-Phenotype (%) [1, 7]: 28% and 21%
Population Mitotic Cells (%) [1, 7]: 28% and 27%
Population Normal (%) [1, 7]: 100% and 99%
Population Pyknosed Nuclei (%) [1, 7]: 31% and 24%
Population Tubulin-Different-Phenotype (%) [1, 7]: 56% and 58%
Total Cell Count [1, 7]: 112 and 153
Population Apoptotic (%) [1, 8]: 62% and 71%
Population Fragmented Nuclei (%) [1, 8]: 8% and 9%
Population Healthy Nuclei (%) [1, 8]: 58% and 63%
Population Hoechst High Intensity Objects (%) [1, 8]: 0%
Population Membrane Permeable-Phenotype (%) [1, 8]: 16% and 8%
Population Mitochondria Different-Phenotype (%) [1, 8]: 7% and 0%
Population Mitotic Cells (%) [1, 8]: 37% and 28%
Population Normal (%) [1, 8]: 100%
Population Pyknosed Nuclei (%) [1, 8]: 32% and 27%
Population Tubulin-Different-Phenotype (%) [1, 8]: 34% and 15%
Total Cell Count [1, 8]: 178 and 166
Population Apoptotic (%) [1, 9]: 83% and 78%
Population Fragmented Nuclei (%) [1, 9]: 18% and 26%
Population Healthy Nuclei (%) [1, 9]: 45% and 50%
Population Hoechst High Intensity Objects (%) [1, 9]: 0%
Population Membrane Permeable-Phenotype (%) [1, 9]: 9% and 13%
Population Mitotic Cells (%) [1, 9]: 16% and 21%
Population Normal (%) [1, 9]: 100% and 99%
Population Pyknosed Nuclei (%) [1, 9]: 36% and 23%
Population Tubulin-Different-Phenotype (%) [1, 9]: 44% and 63%
Total Cell Count [1, 9]: 115 and 158
Population Apoptotic (%) [2, 4]: 40% and 96%
Population Fragmented Nuclei (%) [2, 4]: 10% and 3%
Population Healthy Nuclei (%) [2, 4]: 82% and 88%
Population Hoechst High Intensity Objects (%) [2, 4]: 0%
Population Membrane Permeable-Phenotype (%) [2, 4]: 1%
Population Mitochondria Different-Phenotype (%) [2, 4]: 0% and 3%
Population Normal (%) [2, 4]: 100%
Population Pyknosed Nuclei (%) [2, 4]: 6% and 7%
Population Tubulin-Different-Phenotype (%) [2, 4]: 58% and 74%
Population Apoptotic (%) [2, 5]: 50% and 80%
Population Healthy Nuclei (%) [2, 5]: 47% and 59%
Population Hoechst High Intensity Objects (%) [2, 5]: 1% and 0%
Population Membrane Permeable-Phenotype (%) [2, 5]: 14% and 17%
Population Mitochondria Different-Phenotype (%) [2, 5]: 17% and 31%
Population Mitotic Cells (%) [2, 5]: 50% and 19%
Population Normal (%) [2, 5]: 98% and 100%
Population Pyknosed Nuclei (%) [2, 5]: 23% and 32%
Population Tubulin-Different-Phenotype (%) [2, 5]: 82% and 77%
Total Cell Count [2, 5]: 60 and 161
Population Apoptotic (%) [2, 6]: 66% and 72%
Population Fragmented Nuclei (%) [2, 6]: 6% and 3%
Population Healthy Nuclei (%) [2, 6]: 87%
Population Hoechst High Intensity Objects (%) [2, 6]: 0%
Population Membrane Permeable-Phenotype (%) [2, 6]: 1%
Population Mitochondria Different-Phenotype (%) [2, 6]: 1%
Population Mitotic Cells (%) [2, 6]: 33% and 27%
Population Normal (%) [2, 6]: 100% and 99%
Population Pyknosed Nuclei (%) [2, 6]: 6% and 9%
Population Tubulin-Different-Phenotype (%) [2, 6]: 56% and 71%
Population Apoptotic (%) [2, 7]: 65% and 93%
Population Fragmented Nuclei (%) [2, 7]: 17% and 11%
Population Healthy Nuclei (%) [2, 7]: 31% and 25%
Population Hoechst High Intensity Objects (%) [2, 7]: 1% and 0%
Population Membrane Permeable-Phenotype (%) [2, 7]: 12% and 14%
Population Normal (%) [2, 7]: 98% and 99%
Population Pyknosed Nuclei (%) [2, 7]: 50% and 63%
Population Tubulin-Different-Phenotype (%) [2, 7]: 81% and 57%
Total Cell Count [2, 7]: 52 and 141
Population Fragmented Nuclei (%) [2, 8]: 4%
Population Healthy Nuclei (%) [2, 8]: 85% and 86%
Population Hoechst High Intensity Objects (%) [2, 8]: 0%
Population Membrane Permeable-Phenotype (%) [2, 8]: 2% and 1%
Population Mitochondria Different-Phenotype (%) [2, 8]: 0% and 1%
Population Normal (%) [2, 8]: 99% and 100%
Population Pyknosed Nuclei (%) [2, 8]: 9%
Population Tubulin-Different-Phenotype (%) [2, 8]: 57% and 77%
Population Apoptotic (%) [2, 9]: 96% and 86%
Population Fragmented Nuclei (%) [2, 9]: 9% and 19%
Population Healthy Nuclei (%) [2, 9]: 11% and 19%
Population Hoechst High Intensity Objects (%) [2, 9]: 2%
Population Membrane Permeable-Phenotype (%) [2, 9]: 56% and 22%
Population Mitochondria Different-Phenotype (%) [2, 9]: 62% and 22%
Population Mitotic Cells (%) [2, 9]: 3% and 13%
Population Normal (%) [2, 9]: 97%
Population Pyknosed Nuclei (%) [2, 9]: 78% and 61%
Population Tubulin-Different-Phenotype (%) [2, 9]: 75% and 100%
Total Cell Count [2, 9]: 141 and 48
Population Apoptotic (%) [3, 4]: 65% and 77%
Population Fragmented Nuclei (%) [3, 4]: 5% and 4%
Population Healthy Nuclei (%) [3, 4]: 75%
Population Hoechst High Intensity Objects (%) [3, 4]: 15%
Population Membrane Permeable-Phenotype (%) [3, 4]: 4% and 1%
Population Mitochondria Different-Phenotype (%) [3, 4]: 42% and 53%
Population Mitotic Cells (%) [3, 4]: 34% and 22%
Population Normal (%) [3, 4]: 84%
Population Pyknosed Nuclei (%) [3, 4]: 18% and 20%
Population Tubulin-Different-Phenotype (%) [3, 4]: 74% and 82%
Total Cell Count [3, 4]: 329 and 381
Population Apoptotic (%) [3, 5]: 78% and 82%
Population Fragmented Nuclei (%) [3, 5]: 6% and 3%
Population Healthy Nuclei (%) [3, 5]: 75% and 73%
Population Hoechst High Intensity Objects (%) [3, 5]: 27% and 26%
Population Membrane Permeable-Phenotype (%) [3, 5]: 7%
Population Mitochondria Different-Phenotype (%) [3, 5]: 65% and 75%
Population Mitotic Cells (%) [3, 5]: 21% and 17%
Population Normal (%) [3, 5]: 72% and 73%
Population Pyknosed Nuclei (%) [3, 5]: 18% and 22%
Population Tubulin-Different-Phenotype (%) [3, 5]: 70% and 63%
Total Cell Count [3, 5]: 285 and 270
Population Apoptotic (%) [3, 6]: 76% and 75%
Population Fragmented Nuclei (%) [3, 6]: 5%
Population Healthy Nuclei (%) [3, 6]: 80% and 74%
Population Hoechst High Intensity Objects (%) [3, 6]: 17% and 20%
Population Membrane Permeable-Phenotype (%) [3, 6]: 2% and 1%
Population Mitochondria Different-Phenotype (%) [3, 6]: 49% and 52%
Population Mitotic Cells (%) [3, 6]: 23% and 25%
Population Normal (%) [3, 6]: 82% and 80%
Population Pyknosed Nuclei (%) [3, 6]: 14% and 20%
Population Tubulin-Different-Phenotype (%) [3, 6]: 69% and 74%
Total Cell Count [3, 6]: 332 and 395
Population Apoptotic (%) [3, 7]: 77% and 75%
Population Fragmented Nuclei (%) [3, 7]: 9% and 3%
Population Healthy Nuclei (%) [3, 7]: 65% and 68%
Population Hoechst High Intensity Objects (%) [3, 7]: 30% and 33%
Population Membrane Permeable-Phenotype (%) [3, 7]: 7% and 5%
Population Mitochondria Different-Phenotype (%) [3, 7]: 77% and 80%
Population Mitotic Cells (%) [3, 7]: 22% and 25%
Population Normal (%) [3, 7]: 69% and 66%
Population Pyknosed Nuclei (%) [3, 7]: 25% and 28%
Population Tubulin-Different-Phenotype (%) [3, 7]: 85%
Total Cell Count [3, 7]: 268 and 254
Population Apoptotic (%) [3, 8]: 76% and 85%
Population Fragmented Nuclei (%) [3, 8]: 6%
Population Healthy Nuclei (%) [3, 8]: 82% and 78%
Population Hoechst High Intensity Objects (%) [3, 8]: 11% and 17%
Population Membrane Permeable-Phenotype (%) [3, 8]: 3% and 0%
Population Mitochondria Different-Phenotype (%) [3, 8]: 52% and 59%
Population Mitotic Cells (%) [3, 8]: 23% and 14%
Population Normal (%) [3, 8]: 88% and 82%
Population Pyknosed Nuclei (%) [3, 8]: 11% and 15%
Population Tubulin-Different-Phenotype (%) [3, 8]: 64% and 63%
Total Cell Count [3, 8]: 294 and 328
Population Apoptotic (%) [3, 9]: 84% and 89%
Population Fragmented Nuclei (%) [3, 9]: 8% and 5%
Population Healthy Nuclei (%) [3, 9]: 71% and 70%
Population Hoechst High Intensity Objects (%) [3, 9]: 28% and 20%
Population Membrane Permeable-Phenotype (%) [3, 9]: 3% and 2%
Population Mitochondria Different-Phenotype (%) [3, 9]: 77% and 84%
Population Mitotic Cells (%) [3, 9]: 15% and 10%
Population Normal (%) [3, 9]: 71% and 79%
Population Pyknosed Nuclei (%) [3, 9]: 20% and 24%
Population Tubulin-Different-Phenotype (%) [3, 9]: 83% and 87%
Total Cell Count [3, 9]: 309 and 250

Source: ChEMBL document CHEMBL5303300, “EUbOPEN Chemogenomics Library - Multiplex” (2023)
